Results: ChEMBL document CHEMBL3272276, “Synthesis and antimicrobial evaluation of substituted 5,6-dihydro-5-nitrouracils” (1976)
Converted amounts (≈) assume the structure as drawn. The source made the active and inactive calls. No cut-off for these calls is given here.

Tests used:
[1] = system: Trichophyton mentagrophytes; assay: Antifungal activity against Trichophyton mentagrophytes clinical isolate at 0.4 umol/ml after 48 hrs by broth dilution assay; assay type: functional, organism-based
Procedure, shortened: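 The clinical dermatophyte isolate was tested by broth dilution using serial dilutions in chemically defined medium over 0.4 to 0.005 µmol/ml. Inhibition was read after 48 h at 30°. MIC was the highest dilution with no visible growth.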

Candida albicans = assay: Antifungal activity against Candida albicans clinical isolate at 0.4 umol/ml after 24 hrs by broth dilution assay; assay type: functional, organism-based
Procedure, shortened: (§1)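 Clinical isolates were tested by broth dilution using serial dilutions in chemically defined medium over 0.4 to 0.005 µmol/ml. Plates were incubated for 24 h at 35°. MIC was taken as the highest dilution that prevented visible growth.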

Escherichia coli [2] = assay: Antimicrobial activity against Escherichia coli clinical isolate after 24 hrs by broth dilution assay; assay type: functional; procedure, shortened: as §1
Pseudomonas aeruginosa [3] = assay: Antimicrobial activity against Pseudomonas aeruginosa clinical isolate after 24 hrs by broth dilution assay; assay type: functional; procedure, shortened: as §1
Staphylococcus aureus [4] = assay: Antimicrobial activity against Staphylococcus aureus clinical isolate after 24 hrs by broth dilution assay; assay type: functional; procedure, shortened: as §1
Pseudomonas aeruginosa [5] = assay: Antimicrobial activity against Pseudomonas aeruginosa clinical isolate up to 0.4 umol/ml after 24 hrs by broth dilution assay; assay type: functional, organism-based
Procedure, shortened: (§2)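 Clinical isolate tested by broth dilution in chemically defined medium. Serial dilutions span 0.4 to 0.005 μmol/ml. Incubation is 24 h at 35°. MIC is taken as the highest dilution of compound that prevents visible growth.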

Escherichia coli [6] = assay: Antimicrobial activity against Escherichia coli clinical isolate up to at 0.4 umol/ml after 24 hrs by broth dilution assay; assay type: functional, organism-based; procedure, shortened: as §2
Staphylococcus aureus [7] = assay: Antimicrobial activity against Staphylococcus aureus clinical isolate up to 0.4 umol/ml after 24 hrs by broth dilution assay; assay type: functional, organism-based; procedure, shortened: as §2

Row | SMILES | Activity [1] | Activity (Candida albicans) | MIC (Escherichia coli [2]) [µM] | MIC (Pseudomonas aeruginosa [3]) [µM] | MIC (Staphylococcus aureus [4]) [µM] | Activity (Pseudomonas aeruginosa [5]) | Activity (Escherichia coli [6]) | Activity (Staphylococcus aureus [7])
1 | [N-]=[N+]=C1C=NC(=O)NC1=O | inactive | inactive | 20 (≈ 2.76 µg/mL) | 40 (≈ 5.52 µg/mL) | 10 (≈ 1.38 µg/mL) |  |  | 
2 | O=C1NC(=O)N(c2ccc([N+](=O)[O-])cc2)CC1[N+](=O)[O-] (stereo unspecified) |  |  |  |  |  | inactive | inactive | inactive
3 | CCOC(=O)[C@H]1O[C@@H](n2cc([N+](=O)[O-])c(=O)[nH]c2=O)[C@H](O)[C@@H]1O |  |  |  |  |  | inactive | inactive | inactive
4 | O=c1[nH]c(=O)n(-c2ccc([N+](=O)[O-])cc2)cc1[N+](=O)[O-] |  |  |  |  |  | inactive | inactive | inactive
5 | CCOC(=O)[C@H]1O[C@@H](N2CC([N+](=O)[O-])C(=O)NC2=O)[C@H](O)[C@@H]1O (stereo partly specified) |  |  |  |  |  | inactive | inactive | inactive
6 | Cc1[nH]c(=O)[nH]c(=O)c1[N+](=O)[O-] |  |  |  |  |  | inactive | inactive | inactive
7 | CC1NC(=O)NC(=O)C1[N+](=O)[O-] (stereo unspecified) |  |  |  |  |  | inactive | inactive | inactive
8 | O=C1NCC([N+](=O)[O-])C(=O)N1 (stereo unspecified) |  |  |  |  |  | inactive | inactive | inactive
9 | [N-]=[N+]=C1C(=O)NC(=O)NC1O (stereo unspecified) | inactive | inactive | 10 (≈ 1.56 µg/mL) | 20 (≈ 3.12 µg/mL) | 20 (≈ 3.12 µg/mL) |  |  | 
